By IC50 is commonly meant the concentration that gives 50% inhibition. A lower IC50 goes with higher potency.

The subject of data set [1] is Canis familiaris. The data set can be described thus: Gastrointestinal motility was reported after intravenous administration at a dose 1 mg/kg to dogs in stomach. The class given is functional, Canis lupus familiaris. The method, boiled down:
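Contractions were recorded by force transducers implanted on the gastric antrum and analyzed by computer. The motor index is the area between the contraction wave and baseline, i.e. amplitude (voltage) × time in min over a fixed period. The index for the 30 min after dosing is expressed as a percentage of that for the 30 min before.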

In data set [2] the target is 5-hydroxytryptamine receptor 4 (Cavia porcellus, UniProt O70528). The data set can be described thus: Inhibitory activity against 5-hydroxytryptamine 4 receptor of guinea pig striatum using [3H]GR-113808 as radioligand. The class given is tissue-based.
Chain of 5-hydroxytryptamine receptor 4 (O70528 whole entry): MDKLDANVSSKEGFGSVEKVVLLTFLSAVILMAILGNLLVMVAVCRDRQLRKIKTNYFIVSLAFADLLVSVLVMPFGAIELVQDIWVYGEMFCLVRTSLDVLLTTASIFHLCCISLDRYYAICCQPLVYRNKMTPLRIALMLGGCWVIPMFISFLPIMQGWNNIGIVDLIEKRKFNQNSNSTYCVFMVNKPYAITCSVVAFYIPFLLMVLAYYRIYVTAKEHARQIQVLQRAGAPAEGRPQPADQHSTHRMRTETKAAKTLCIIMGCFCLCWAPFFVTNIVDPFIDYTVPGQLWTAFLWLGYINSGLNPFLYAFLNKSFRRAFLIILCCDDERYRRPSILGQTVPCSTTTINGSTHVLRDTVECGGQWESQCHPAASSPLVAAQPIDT
Data set [3] has as its system Canis familiaris. Description: Gastrointestinal motility was reported after intravenous administration at a dose 1 mg/kg to dogs as induction number of GMC (gaint migrating contractions). The class given is functional, Canis lupus familiaris. In short, it runs like this: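 Colonic contractions were recorded by a force transducer implanted on the ascending colon and analyzed by computer. Colonic motility is expressed as the number of giant migrating contractions induced after dosing.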

The species named for a further data set is Mus musculus. The data set can be described thus: Dose at which the compound induced fecal excretion in mice. The class given is organism-based, Feces. Particulars: in vivo. The method, boiled down: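 Unfasted mice were dosed subcutaneously, and fecal excretion was the read-out.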

Turning to `COc1cc(N)c(Cl)cc1C(=O)NC1CCN(CC2CCN(C(=O)CCN)CC2)CC1`, the “Gastric motor index, % of pre-dose” value with Canis familiaris [1] was determined as 107%. Also, the IC50 in data set [2] came to 9.5 nM. In the data set on Canis familiaris [3], the Induction number came to 3.
The like results for `COc1cc(N)c(Cl)cc1C(=O)NC1CCN(CC2CCN(C(=O)CN)CC2)CC1` were, in that order, 165%, 9.3 nM and 5.
`COc1cc(N)c(Cl)cc1C(=O)NC1CCN(CC2CCN(C(=O)CCCCN)CC2)CC1`: the “Gastric motor index, % of pre-dose” value in the data set on Canis familiaris [1] is given as 112%. The compound also gave an IC50 in data set [2] of 3.91 nM.
In the same order, the values of `COc1cc(N)c(Cl)cc1C(=O)NC1CCN(CC2CCN(CC(O)CN)CC2)CC1` (stereo not drawn) are 121% and 14.4 nM.
The like results for `COc1cc(N)c(Cl)cc1C(=O)NC1CCN(CC2CCN(CCN)CC2)CC1` were, in that order, 127% and 14.3 nM.
Take `COc1cc(N)c(Cl)cc1C(=O)NC1CCN(CC2CCN(C(=O)CCCN)CC2)CC1`: the “Gastric motor index, % of pre-dose” value in the data set with Canis familiaris [1] was 130%. The IC50 in data set [2] stood at 3.99 nM. This compound had an Induction number with Canis familiaris [3] of 5.
As for `COc1cc(N)c(Cl)cc1C(=O)NC1CCN(CC2CCN(CC(C)CN)CC2)CC1` (stereo not drawn), the “Gastric motor index, % of pre-dose” value in the data set on Canis familiaris [1] was found to be 177%. Besides, in data set [2], the IC50 was found to be 14.3 nM. In addition, the Induction number in the data set on Canis familiaris [3] is 1.
Turning to `COc1cc(N)c(Cl)cc1C(=O)NC1CCN(CC2CCN(C(=O)C(C)CN)CC2)CC1` (stereo not drawn), the “Gastric motor index, % of pre-dose” value in the data set on Canis familiaris [1] is 121%. Also, the half-maximal inhibitory concentration (IC50) in data set [2] came to 5.08 nM.
`COc1cc(N)c(Cl)cc1C(=O)NCC(O)CN1CCC(CN2CCC(N)CC2)CC1` (stereo not drawn) yielded an IC50 in data set [2] of 40.6 nM.
`COc1cc(N)c(Cl)cc1C(=O)NC1CCN(CC2CCN(CCCN)CC2)CC1`: in the data set on Canis familiaris [1], the “Gastric motor index, % of pre-dose” value stood at 151%. In data set [2], this compound gave a 50% inhibitory concentration (IC50) of 13.4 nM. Besides, in the data set with Canis familiaris [3], the Induction number stood at 7.
On to `COc1cc(N)c(Cl)cc1C(=O)NC1CCN(CC2CCN(CCCCN)CC2)CC1`, for which the “Gastric motor index, % of pre-dose” value with Canis familiaris [1] came out at 148%. In addition, the IC50 in data set [2] is 6.47 nM. The compound further gave an Induction number in the data set with Canis familiaris [3] of 6. Besides, the Dose in the data set listed under Mus musculus is more than 1 mg/kg.
Regarding `CCOc1cc(N)c(Cl)cc1C(=O)NCC1CN(Cc2ccc(F)cc2)CCO1` (stereo not drawn) [MOSAPRIDE], in the data set with Canis familiaris [1], the “Gastric motor index, % of pre-dose” value was 188%. This compound also had an IC50 in data set [2] of 113 nM.
For the compound `COc1cc(N)c(Cl)cc1C(=O)NC1CCN(C(=O)C2CCN(C(=O)CCCN)CC2)CC1`, the “Gastric motor index, % of pre-dose” value with Canis familiaris [1] is reported as 132%. In addition, in data set [2], the IC50 was determined as 425 nM. Further, the Induction number in the data set on Canis familiaris [3] is reported as 2.
With `COc1cc(N)c(Cl)cc1C(=O)NC1CCN(CC2CCN(C(=O)C(C)(C)N)CC2)CC1`, the “Gastric motor index, % of pre-dose” value in the data set with Canis familiaris [1] worked out at 112%. The 50% inhibitory concentration (IC50) in data set [2] turned out to be 2.6 nM.
Take `COc1cc(N)c(Cl)cc1C(=O)NC1CCN(CC2CCN(CCCCCN)CC2)CC1`: in the data set on Canis familiaris [1], the “Gastric motor index, % of pre-dose” value is given as 194%. The same compound came in with an IC50 in data set [2] of 11.2 nM. In the data set with Canis familiaris [3], this compound yielded an Induction number of 4.
Consider `COc1cc(N)c(Cl)cc1C(=O)NC1CCN(CC2CCN(C(=O)C(N)C(C)C)CC2)CC1` (stereo not drawn), for which the “Gastric motor index, % of pre-dose” value with Canis familiaris [1] worked out at 147%. The IC50 in data set [2] stood at 2.53 nM.
Regarding `COc1cc(N)c(Cl)cc1C(=O)NC1CCN(CC2CCN(CCCNS(C)(=O)=O)CC2)CC1`, in the data set on Canis familiaris [1], the “Gastric motor index, % of pre-dose” value was determined as 151%. Further, the IC50 in data set [2] came to 21.1 nM. In the data set on Canis familiaris [3], the Induction number was 2.
`COc1cc(N)c(Cl)cc1C(=O)NC1CCN(CC2CCN(C(=O)C(C)N)CC2)CC1` (stereo not drawn): the “Gastric motor index, % of pre-dose” value in the data set on Canis familiaris [1] is 127%. For the same compound, in data set [2], the half-maximal inhibitory concentration (IC50) stood at 5.06 nM.
With `CCCC(N)C(=O)N1CCC(CN2CCC(NC(=O)c3cc(Cl)c(N)cc3OC)CC2)CC1` (stereo not drawn), the “Gastric motor index, % of pre-dose” value in the data set with Canis familiaris [1] is 117%. In data set [2], this compound came in with an IC50 of 2.57 nM. In the data set with Canis familiaris [3], this compound displayed an Induction number of 1.

For the origin of these results see ChEMBL document CHEMBL1135254, “Novel N-[1-(1-substituted 4-piperidinylmethyl)-4-piperidinyl]benzamides as potent colonic prokinetic agents” (Bioorg Med Chem Lett, 2002).
